Assay results: PubChem BioAssay
The source made the active and inactive calls.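 The calls were made as follows, unless noted: active = GFP response above 150% of the DMSO level; inconclusive = fewer than 70 events counted for a yeast strain; inactive = the rest.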

Assays:
[1] = hit retest on RPL19A-GFP reporter strain – cell-based, S. cerevisiae, flow cytometry, cherry picks, mother/daughter gates, confirmation (AID 2270;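 active = GFP response below 50% of the DMSO control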); settings: 3 h, at 10 µM, stronger effect = lower value, 100 = same GFP as DMSO wells
[2] = yeast TOR pathway reporter LAP4-GFP change – cell-based, cherry picks, flow cytometry, mother/daughter gates, confirmation (AID 2271;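 active = GFP response above 150% of the DMSO control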;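 also: ratio of sample to DMSO plate mean so 100% equals DMSO level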); settings: S. cerevisiae LAP4-GFP strain, 3 h, at 10 µM, stronger effect = higher value, 100 means same as DMSO control
Outline: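 Material: Alexa 633-stained baker's yeast GFP-fusion strain; Compound dosing: single test-compound dose, 10 µM final; Incubation: 30 °C, 3 h compound incubation, rotating; Detection: HT flow cytometry, GFP fluorescence channel; Control set: positive rapamycin (400 ng/mL), negative DMSO.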

[3] = TOR pathway reporter MEP2-GFP, retest of hits – S. cerevisiae, flow cytometry GFP, cherry picks, confirmation (AID 2272;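 active = GFP response above 150% of the DMSO control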;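 also: ratio of well signal to plate DMSO mean so 100% equals DMSO level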); settings: S. cerevisiae MEP2-GFP strain, 3 h, at 10 µM, stronger effect = higher value
[4] = yeast AGP1-GFP fluorescence change, single-dose – cell-based, flow cytometry, S. cerevisiae, cherry picks, confirmation (AID 2273);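 also: median GFP channel fluorescence over the whole cell population gate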; settings: S. cerevisiae AGP1-GFP strain, 3 h, at 10 µM
[5] = TOR pathway CIT2 reporter hit retest – S. cerevisiae, GFP fusion, cherry picks, mother/daughter gates, confirmation (AID 2274); settings: S. cerevisiae CIT2-GFP strain, flow cytometry, 3 h, at 10 µM, stronger effect = higher value
[6] = measured here: daughter cell gate
[7] = measured here: mother cell gate
[8] = measured here: daughter cell gate response
[9] = measured here: mother cell gate response

| SMILES | GFP response vs DMSO [1] | GFP response vs DMSO [1, 6] | GFP response vs DMSO [1, 7] | GFP response relative to DMSO [2] | GFP response relative to DMSO [2, 8] | GFP response relative to DMSO [2, 9] | GFP response vs DMSO [3] | GFP response, % of DMSO [4] | GFP response, % of DMSO [5] | GFP response, % of DMSO [5, 6] | GFP response, % of DMSO [5, 7] |
| --- | --- | --- | --- | --- | --- | --- | --- | --- | --- | --- | --- |
| O=C(/C=C/c1cc(Br)ccc1O)c1ccco1 | 99.9% (inactive) | 101% | 99% | 151% (active) | 135% | 153% | 122% (inactive) | 100% (inactive) | 95% (inactive) | 98.3% | 91% |
| O=C(Cn1c(=O)oc2cc(S(=O)(=O)N3CCCC3)ccc21)Nc1ccccc1Br | 93.7% (inactive) | 92.6% | 94.3% | 97.9% (inactive) | 97.6% | 96.1% | 102% (inactive) | 99.9% (inactive) | 101% (inactive) | 103% | 102% |
| CCOC(=O)c1ccc(NC(=O)CCc2nc(-c3ccccc3)no2)cc1 | 97.3% (inactive) | 97% | 97.5% | 107% (inactive) | 107% | 108% | 106% (inactive) | 99.3% (inactive) | 101% (inactive) | 101% | 98.2% |
| N#C/C(=C\c1c(N(Cc2ccccc2)Cc2ccccc2)nc2ccccn2c1=O)C(N)=O | 98.4% (inactive) | 99.2% | 98.2% | 99.8% (inactive) | 97.2% | 102% | 102% (inactive) | 104% (inactive) | 106% (inactive) | 101% | 109% |
| CCCOc1ccc(C(=O)NNC(=S)NC(=O)c2ccco2)cc1 | 124% (inactive) | 111% | 110% | 175% (active) | 148% | 167% | 137% (inactive) | 131% (inactive) | 134% (inactive) | 132% | 121% |
| Cc1ccccc1N1C(=O)c2sc3nc4c(c(=O)n3c2C1=O)CCC4 | 96.2% (inactive) | 94.9% | 96.3% | 107% (inactive) | 107% | 110% | 99% (inactive) | 102% (inactive) | 90.1% (inactive) | 90.2% | 88.2% |
| CS(=O)(=O)c1nc(-c2ccccc2)cc(C(F)(F)F)n1 | 102% (inactive) | 105% | 95.9% | 192% (active) | 179% | 189% | 146% (inactive) | 102% (inactive) | 95.2% (inactive) | 101% | 86.9% |
| CCc1nnc(NC(=O)CSc2nnc(C3CCCCC3)n2-c2cccc(Cl)c2)s1 | 98.2% (inactive) | 98.5% | 98.6% | 100% (inactive) | 99.3% | 99.5% | 102% (inactive) | 101% (inactive) | 101% (inactive) | 102% | 100% |
| COc1ccc(-c2[nH]ncc2-c2ccc(Cl)cc2)c(O)c1 | 101% (inactive) | 97.8% | 99.4% | 103% (inactive) | 100% | 105% | 102% (inactive) | 93.7% (inactive) | 104% (inactive) | 101% | 105% |
| CSC1=NS(=O)(=O)c2c(C)nn(C)c2S1 | 88.7% (inactive) | 91% | 85.8% | 156% (active) | 159% | 152% | 110% (inactive) | 104% (inactive) | 84.7% (inactive) | 90.5% | 78.1% |
| Cc1cc(S(=O)(=O)ON2C(=O)c3ccccc3C2=O)ccc1F | 78.2% (inactive) | 84.3% | 66.6% | 153% (active) | 153% | 160% | 108% (inactive) | 105% (inactive) | 120% (inactive) | 84.1% | 98.7% |
| Cc1onc(-c2ccccc2)c1C(=O)N1CCC(C)CC1 | 92% (inactive) | 93.4% | 91.6% | 103% (inactive) | 102% | 103% | 118% (inactive) | 102% (inactive) | 108% (inactive) | 105% | 107% |
| O=C(COc1c(Br)cc(Br)c2cccnc12)N1CCc2ccccc2C1 | 98.2% (inactive) | 97.8% | 97.2% | 140% (inactive) | 124% | 144% | 112% (inactive) | 93.2% (inactive) | 101% (inactive) | 102% | 95.6% |
| COc1ccc(/C=C/C(=O)c2c(O)cc(C)oc2=O)c(OC)c1 | 104% (inactive) | 101% | 103% | 102% (inactive) | 101% | 103% | 103% (inactive) | 100% (inactive) | 95.9% (inactive) | 95.6% | 90.7% |
| Cc1cc(NCCN2CCOCC2)n2ncc(-c3ccccc3)c2n1 | 99.6% (inactive) | 99.8% | 99.4% | 107% (inactive) | 110% | 107% | 103% (inactive) | 89.3% (inactive) | 103% (inactive) | 99.3% | 104% |
| Cc1nc2c(-c3ccc(F)cc3)c(C)nn2c(N2CCOCC2)c1C | 100% (inactive) | 101% | 100% | 96.5% (inactive) | 96.5% | 97.5% | 104% (inactive) | 98.7% (inactive) | 104% (inactive) | 104% | 101% |
